From ChEMBL document CHEMBL1914412, “Molecular modeling study and synthesis of novel dicationic flexible triaryl guanidines and imidamides as antiprotozoal agents” (Eur J Med Chem, 2011)

Legend:
[1] = tested on: Nucleic Acid; test: Binding affinity to poly(dA-dT) DNA assessed as change in melting temperature at compound/polynucleotide ratio 0.3 in MES10 buffer by spectrophotometry; type: nucleic-acid assay
[2] = tested on: Trypanosoma brucei rhodesiense; test: Antitrypanosomal activity against Trypanosoma brucei rhodesiense STIB900 after 72 hrs using alamar blue staining by microplate fluorometric analysis; type: functional, organism-based; settings: STIB900, 72 h
Method in brief: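 STIB 900 trypanosome suspension with serial drug dilutions, 37 °C, 5% CO₂, 72 h; Alamar Blue added and incubation continued 2–4 h. Two independent runs, each in duplicate.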

[3] = tested on: Plasmodium falciparum; test: Antiplasmodial activity against Plasmodium falciparum K1 infected in human red blood cells assessed as [3H]hypoxanthine incorporation after 48 hrs by liquid scintillation counting; type: functional, organism-based
[4] = Selectivity index, ratio of IC50 for Trypanosoma brucei rhodesiense STIB900 to IC50 for Plasmodium falciparum K1; type: functional
[5] = tested on: L6; test: Cytotoxicity against rat L6 cells after 72 hrs by alamar blue staining-based microplate fluorometric analysis; type: cell-based; settings: L6, 72 h
[6] = Ratio of IC50 for compound to IC50 for pentamidine for rat L6 cells; type: cell-based; settings: read-out: Ratio IC50
[7] = tested on: Plasmodium falciparum; test: Ratio of IC50 for pentamidine to IC50 for compound for Plasmodium falciparum K1; type: functional

| ΔTm [1] | IC50 [2] | IC50 [3] | Compound | Ratio IC50 [4] | IC50 [5] | selectivity ratio [6] | Ratio IC50 [7] |
| --- | --- | --- | --- | --- | --- | --- | --- |
| 0 °C | 2.78 µM | 0.627 µM | CC(C)(C)c1ccc(C(=N)Nc2ccc(Oc3cccc(Oc4ccc(NC(=N)c5ccc(C(C)(C)C)cc5)cc4)c3)cc2)cc1 | 4.4 | 81.4 µM | 39 | – |
| 0.1 °C | 0.318 µM | 0.0215 µM | C/N=C(\N)Nc1ccc(Oc2cccc(Oc3ccc(N/C(N)=N/C)cc3)c2)cc1.Cl.Cl | 14.8 | 45.7 µM | 22 | 2.2 |
| 0.1 °C | 0.612 µM | 0.0633 µM | N=C(Nc1ccc(Oc2ccc(Oc3ccc(NC(=N)c4ccc(-c5ccccc5)cc4)cc3)cc2)cc1)c1ccc(-c2ccccc2)cc1 | 9.6 | > 120 µM | 60 | – |
| 5 °C | 0.863 µM | 0.0715 µM | N=C(Nc1ccc(Oc2ccc(Oc3ccc(NC(=N)c4ccccc4)cc3)cc2)cc1)c1ccccc1 | 12.1 | 2.8 µM | 1.3 | – |
| 0 °C | 0.155 µM | 0.0382 µM | CC(C)/N=C(\N)Nc1ccc(Oc2cccc(Oc3ccc(N/C(N)=N/C(C)C)cc3)c2)cc1.Cl.Cl | 4.1 | 82.1 µM | 39 | 1.2 |
| 0 °C | 0.16 µM | 0.0172 µM | CC(C)/N=C(\N)Nc1ccc(Oc2ccc(Oc3ccc(N/C(N)=N/C(C)C)cc3)cc2)cc1.Cl.Cl | 9.3 | 19.6 µM | 9.3 | 2.7 |
| 2.1 °C | 0.151 µM | 0.0265 µM | N=C(N)Nc1ccc(Oc2ccc(Oc3ccc(NC(=N)N)cc3)cc2)cc1 | 5.7 | 11.6 µM | 5.5 | – |
| 0 °C | 0.4 µM | 0.06 µM | CC(C)(C)c1ccc(C(=N)Nc2ccc(Oc3ccc(Oc4ccc(NC(=N)c5ccc(C(C)(C)C)cc5)cc4)cc3)cc2)cc1 | 6.7 | 1.5 µM | 0.71 | – |
| 2 °C | 1.04 µM | 0.251 µM | N=C(Nc1ccc(Oc2cccc(Oc3ccc(NC(=N)c4ccccc4)cc3)c2)cc1)c1ccccc1 | 4.2 | 0.9 µM | 0.43 | – |
| 0 °C | 0.395 µM | 0.307 µM | N=C(Nc1ccc(Oc2cccc(Oc3ccc(NC(=N)C4CCCCC4)cc3)c2)cc1)C1CCCCC1 | 1.3 | 3.9 µM | 1.9 | – |
| 0.8 °C | 0.155 µM | 0.0141 µM | C/N=C(/N)Nc1ccc(Oc2ccc(Oc3ccc(N/C(N)=N/C)cc3)cc2)cc1.Cl.Cl | 11 | 57.3 µM | 27 | 3.3 |
| 2.1 °C | 0.427 µM | 0.259 µM | N=C(Nc1ccc(Oc2ccc(Oc3ccc(NC(=N)C4CCCCC4)cc3)cc2)cc1)C1CCCCC1 | 1.6 | 3.1 µM | 1.5 | – |
| 0 °C | 82.3 µM | 4.7 µM | N=C(Nc1ccc(Oc2cccc(Oc3ccc(NC(=N)c4ccc(-c5ccccc5)cc4)cc3)c2)cc1)c1ccc(-c2ccccc2)cc1 | 17 | 9.1 µM | 4.3 | – |
| 1.1 °C | 0.171 µM | 0.027 µM | N=C(N)Nc1ccc(Oc2cccc(Oc3ccc(NC(=N)N)cc3)c2)cc1 | 6.3 | 10.6 µM | 5 | – |
